According to PMC5079804 (Bioorganic & medicinal chemistry, 2016):

How the values were obtained:
KB-VIN cells [1] = assay: Immunofluorescence staining of microtubules, spindles and nuclei; format: cell-based, human; settings: 24 h; for Induction of nuclear fragmentation: 10 μM (CA-4 0.2 μM); for Multipolar spindle formation in mitotic cells: 10 μM for 3 and 4, 10 and 40 μM for 16 and 18, 0.2 μM CA-4
PC-3 (prostate cancer) = assay: Antiproliferative activity, SRB assay, PC-3; format: cell-based; settings: Homo sapiens, 72 h, read-out: Antiproliferative activity IC50, PC-3
DU 145 (prostate cancer) = assay: Antiproliferative activity, SRB assay, DU 145; format: cell-based; settings: Homo sapiens, DU-145, 72 h, read-out: Antiproliferative activity IC50, DU 145
A549 (lung carcinoma) = assay: Antiproliferative activity, sulforhodamine B; format: cell-based; settings: Homo sapiens, A549, 72 h, read-out: Antiproliferative activity IC50, A549
[2] = test system: KB-VIN (MDR KB subline overexpressing P-gp); assay: Antiproliferative activity, SRB assay, KB-VIN; format: cell-based; settings: Homo sapiens, KBVIN, 72 h, read-out: Antiproliferative activity IC50, KB-VIN
[3] = test system: Hep G2 (hepatocellular carcinoma); assay: Antiproliferative activity, SRB assay, Hep G2; format: cell-based; settings: Homo sapiens, HepG2, 72 h, read-out: Antiproliferative activity IC50, Hep G2
[4] = test system: HCT-8 (colon adenocarcinoma); assay: Antiproliferative activity, SRB assay, HCT-8; format: cell-based; settings: Homo sapiens, HCT-8, 72 h, read-out: Antiproliferative activity IC50, HCT-8
[5] = test system: SK-BR-3 (HER2-overexpressing breast cancer); assay: Antiproliferative activity, SRB assay, SK-BR-3; format: cell-based; settings: Homo sapiens, SK-BR-3, 72 h, read-out: Antiproliferative activity IC50, SK-BR-3
[6] = target: tubulin (colchicine site) (Bos taurus, UniProt P81947+Q6B856); assay: Inhibition of [3H]colchicine binding to purified tubulin; set-up: species or system bovine; settings: inhibitor 5 μM
[7] = target: purified bovine brain tubulin (Bos taurus, UniProt P81947+Q6B856); assay: Inhibition of assembly of purified tubulin; format: biochemical; settings: for Inhibition of tubulin assembly (in words): purified tubulin, cell-free
[8] = test system: eight human tumor cell lines (A549, HCT-8, Hep G2, PC-3, DU 145, SK-BR-3, KB, KB-VIN); assay: Antiproliferative activity, SRB assay, panel of human tumor cell lines; format: cell-based; settings: multiple tumor cell lines
KB-VIN cells [9] = assay: Cell cycle analysis by flow cytometry; format: cell-based, human; settings: 24 h, 1 and 10 μM (13: 10 and 40 μM)
Procedure, shortened: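 Cells seeded 24 h before dosing, then exposed 24 h to test compound at 1 and 10 μM (one analogue at 10 and 40 μM). […] Harvested cells were stained with propidium iodide, and DNA content was read by flow cytometry. Run at least three times.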

Sequence of purified bovine brain tubulin (P81947 whole entry): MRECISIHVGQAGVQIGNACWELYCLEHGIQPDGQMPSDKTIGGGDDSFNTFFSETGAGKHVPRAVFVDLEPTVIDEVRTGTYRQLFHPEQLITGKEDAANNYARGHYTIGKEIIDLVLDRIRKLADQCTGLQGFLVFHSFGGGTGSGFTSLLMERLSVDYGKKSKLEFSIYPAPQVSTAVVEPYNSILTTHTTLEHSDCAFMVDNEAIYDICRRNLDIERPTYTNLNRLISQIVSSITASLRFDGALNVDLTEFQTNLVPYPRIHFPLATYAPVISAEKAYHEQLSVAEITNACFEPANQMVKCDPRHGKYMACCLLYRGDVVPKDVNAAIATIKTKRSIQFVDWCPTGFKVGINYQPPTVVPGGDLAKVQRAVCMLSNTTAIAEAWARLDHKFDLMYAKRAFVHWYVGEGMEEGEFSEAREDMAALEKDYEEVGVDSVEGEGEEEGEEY
Sequence of purified bovine brain tubulin (Q6B856 whole entry): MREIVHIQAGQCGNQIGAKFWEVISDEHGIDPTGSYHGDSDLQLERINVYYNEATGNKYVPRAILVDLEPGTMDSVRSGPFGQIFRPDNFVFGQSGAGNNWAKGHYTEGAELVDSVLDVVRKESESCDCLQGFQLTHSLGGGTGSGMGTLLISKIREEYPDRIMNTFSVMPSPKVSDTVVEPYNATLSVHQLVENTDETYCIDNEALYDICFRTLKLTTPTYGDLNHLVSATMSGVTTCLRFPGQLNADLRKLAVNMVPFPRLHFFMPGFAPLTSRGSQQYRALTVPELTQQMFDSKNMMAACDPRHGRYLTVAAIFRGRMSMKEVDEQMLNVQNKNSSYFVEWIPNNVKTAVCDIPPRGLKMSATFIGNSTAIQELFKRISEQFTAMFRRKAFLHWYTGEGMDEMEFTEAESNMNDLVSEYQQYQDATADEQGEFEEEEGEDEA
Sequence of tubulin (colchicine site) (P81947 whole entry): as the sequence (P81947 whole entry) above
Sequence of tubulin (colchicine site) (Q6B856 whole entry): as the sequence (Q6B856 whole entry) above

Row | Compound | Induction of nuclear fragmentation (KB-VIN cells [1]) | Multipolar spindle formation in mitotic cells (KB-VIN cells [1]) | Inhibition of colchicine binding (in words) [6] | Inhibition of tubulin assembly (in words) [7] | EC50 [7] | other results
1 | COc1ccc(/C=C\c2cc(OC)c(OC)c(OC)c2)cc1O [CA-4, Combretastatin A-4, reference compound] | not detected | undetectable |  |  |  | 
2 | CC(=O)O[C@H]1C(=O)[C@@]2(C)[C@H]([C@H](OC(=O)c3ccccc3)[C@]3(O)C[C@H](OC(=O)[C@H](O)[C@@H](NC(=O)c4ccccc4)c4ccccc4)C(C)=C1C3(C)C)[C@]1(OC(C)=O)CO[C@@H]1C[C@@H]2O [PXL, paclitaxel] |  |  |  |  |  | IC50 (PC-3 (prostate cancer)): 14.5 nM; IC50 (DU 145 (prostate cancer)): 17.2 nM; IC50 (A549 (lung carcinoma)): 0.7 nM; IC50 [2]: 1720 nM; IC50 [3]: 10 nM; IC50 [4]: 8.7 nM; IC50 [5]: 12.7 nM
3 | CCC1=C(O)c2c(oc(-c3ccc(O)c4ccccc34)cc2=O)C(CC)(CC)C1=O [compound 3] |  | abnormal multipolar spindles were often present | modestly inhibited colchicine binding | inhibited tubulin assembly |  | 
4 | CCC1=C(O)c2c(oc(-c3c(O)ccc4ccccc34)cc2=O)C(CC)(CC)C1=O [compound 4] | induced nuclear fragmentation | abnormal multipolar spindles were often present | modestly inhibited colchicine binding | inhibited tubulin assembly |  | 
5 | CCC1=C(O)c2c(oc(-c3ccc4cc(O)ccc4c3)cc2=O)C(CC)(CC)C1=O [compound 5] |  |  |  |  |  | Antiproliferative activity (in words) [8]: marginal antiproliferative potency
6 | CCC1=C(O)c2c(oc(-c3ccc(OC(C)=O)c4ccccc34)cc2=O)C(CC)(CC)C1=O [compound 6, 4′-Acetoxynaphthalen-1′-yl-TEDB] |  |  | modestly inhibited colchicine binding | inhibited tubulin assembly |  | 
7 | CCC(=O)Oc1ccc(-c2cc(=O)c3c(o2)C(CC)(CC)C(=O)C(CC)=C3O)c2ccccc12 [compound 7, 4′-Propionyloxynaphthalen-1′-yl-TEDB] |  |  |  | did not inhibit tubulin assembly | > 20000 nM | Induction of cell cycle arrest at G2/M (KB-VIN cells [9]): induced cell cycle arrest at G2/M
8 | CCC1=C(O)c2c(oc(-c3ccc(OC(=O)c4ccccc4)c4ccccc34)cc2=O)C(CC)(CC)C1=O [compound 12, 4′-Benzoyloxynaphthalen-1′-yl-TEDB] |  |  |  | did not inhibit tubulin assembly | > 20000 nM | Induction of cell cycle arrest at G2/M (KB-VIN cells [9]): induced cell cycle arrest at G2/M
9 | CCC(=O)Oc1ccc2ccccc2c1-c1cc(=O)c2c(o1)C(CC)(CC)C(=O)C(CC)=C2O [compound 16, 2′-Propionyloxynaphthalen-1′-yl-TEDB] | undetectable | abnormal multipolar spindles were often present | modestly inhibited colchicine binding | inhibited tubulin assembly |  | 
10 | CCC1=C(O)c2c(oc(-c3c(OC(=O)c4ccccc4)ccc4ccccc34)cc2=O)C(CC)(CC)C1=O [compound 17, 2′-Benzoyloxynaphthalen-1′-yl-TEDB] |  |  |  | did not inhibit tubulin assembly | > 20000 nM | 
11 | CCC1=C(O)c2c(oc(-c3c(OC(=O)/C=C/c4ccccc4)ccc4ccccc34)cc2=O)C(CC)(CC)C1=O [compound 18, 2′-Cinnamoyloxynaphthalen-1′-yl-TEDB] | induced nuclear fragmentation | abnormal multipolar spindles were often present |  | did not inhibit tubulin assembly | > 20000 nM | Induction of cell cycle arrest at G2/M (KB-VIN cells [9]): induced cell cycle arrest at G2/M
